Test results: ChEMBL document CHEMBL5576155, “Expanding the chemical space of ester of quinoxaline-7-carboxylate 1,4-di-N-oxide derivatives as potential antitubercular agents” (RSC Med Chem, 2024)

Tests used:
[1] = test system: Mycobacterium tuberculosis; experiment: Antitubercular activity against Mycobacterium tuberculosis H37Rv assessed as reduction in microbial growth by MABA; type: functional
In short: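 M. tuberculosis H37Rv tested in vitro by modified Alamar blue microplate assay (MABA), with rifampicin and isoniazid as reference drugs. MIC was the lowest drug concentration giving 90% inhibition. Triplicate independent experiments.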

[2] = test system: Mycobacterium tuberculosis; experiment: Antitubercular activity against Mycobacterium tuberculosis H37Rv assessed as reduction in microbial growth incubated for 10 days under anaerobic condition followed by 28 hrs incubation with aerobic condition further incubated 7 days at 5 % CO2 condition by low-oxygen recovery assay; type: functional; conditions: time 436 hrs
[3] = Cytotoxicity against mouse J774.2 cells assessed as reduction in cell viability by MTT assay; type: toxicity, cell-based
In short: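 Murine macrophage J774.2 grown in RPMI 1640 with 10% FBS, 1% MEM-NEAA and 100 U mL−1 antibiotic–antifungal, at 37 °C, 5% CO2, humidified. Cells washed and plated at 1 × 10^5 per well. Serial-dilution dose–response run in triplicate, with 0.1% DMSO as negative control. Viability read by MTT colorimetric assay. CC50 derived from the dose–response.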

[4] = Selectivity index, ratio of CC50 for cytotoxicity against mouse J774.2 cell to MIC for antibacterial activity against Mycobacterium tuberculosis H37Rv; type: toxicity; conditions: J774.2 cells, read-out: Selectivity Index
In short: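 CC50 was measured in murine macrophage J774.2 cells grown in RPMI 1640 with 10% FBS, 1% MEM-NEAA and antibiotic–antifungal mix at 37 °C, 5% CO2. 1 × 10^5 cells per well received serial dilutions in triplicate, with 0.1% DMSO as negative control. Viability was read by MTT. SI is CC50 over the MABA MIC against H37Rv.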

Compound	MIC [1] [µM]	MIC [2] [µM]	CC50 [3] [µM]	selectivity ratio [4]
CCOC(=O)c1ccc2c(c1)[n+]([O-])c(C(=O)c1cccs1)c(C(F)(F)F)[n+]2[O-]	0.24	0.51		
CC(=O)c1c(C(F)(F)F)[n+]([O-])c2ccc(C(=O)OCC(C)C)cc2[n+]1[O-]	0.7	0.94	25.4	10.2
Cc1ccc(NC(=O)c2c(C)[n+]([O-])c3cc(C(=O)OCC(C)C)ccc3[n+]2[O-])c(C)c1	> 118	> 118	> 200	10.2
CCCCOC(=O)c1ccc2c(c1)[n+]([O-])c(C(=O)OCc1ccccc1)c(C)[n+]2[O-]	0.59	1.73	> 200	10.2
CCCCOC(=O)c1ccc2c(c1)[n+]([O-])c(C(=O)OC)c(C)[n+]2[O-]	0.87	5.24	46.2	10.2
CC(C)OC(=O)c1ccc2c(c1)[n+]([O-])c(C(=O)c1cccs1)c(C(F)(F)F)[n+]2[O-]	0.19	0.54		
CCCCOC(=O)c1ccc2c(c1)[n+]([O-])c(C(=O)OCC)c(C)[n+]2[O-]	1.38	6.24	> 200	10.2
CCCCOC(=O)c1ccc2c(c1)[n+]([O-])c(C(C)=O)c(C(F)(F)F)[n+]2[O-]	0.62	0.97	> 200	10.2
CCCCOC(=O)c1ccc2c(c1)[n+]([O-])c(C(=O)OCC)c(C(F)(F)F)[n+]2[O-]	0.57	0.87	> 200	10.2
Cc1c(C(=O)Nc2ccccc2)[n+]([O-])c2cc(C(=O)OCC(C)C)ccc2[n+]1[O-]	2.56	2.73	> 200	10.2
CC(C)COC(=O)c1ccc2c(c1)[n+]([O-])c(C(=O)c1ccco1)c(C(F)(F)F)[n+]2[O-]	0.68	1.65	81.8	10.2
Cc1c(C(=O)c2ccccc2)[n+]([O-])c2cc(C(=O)OCC(C)C)ccc2[n+]1[O-]	0.95	2.68	34.2	10.2
CCCCOC(=O)c1ccc2c(c1)[n+]([O-])c(C(=O)Nc1ccccc1)c(-c1ccccc1)[n+]2[O-]	3.3	9.74	44.1	10.2
CC(C)COC(=O)c1ccc2c(c1)[n+]([O-])c(C(=O)c1ccccc1)c(C(F)(F)F)[n+]2[O-]	0.53	0.92		
CC(C)COC(=O)c1ccc2c(c1)[n+]([O-])c(C(=O)Nc1ccccc1)c(-c1ccccc1)[n+]2[O-]	0.57	1.49	> 200	10.2
CCCCOC(=O)c1ccc2c(c1)[n+]([O-])c(C(=O)c1cccs1)c(C(F)(F)F)[n+]2[O-]	0.57	0.86		

Compound	MIC [1] [µM]	MIC [2] [µM]	CC50 [3] [µM]	selectivity ratio [4]
CCCCOC(=O)c1ccc2c(c1)[n+]([O-])c(C(=O)OC(C)(C)C)c(C)[n+]2[O-]	14.7	128	> 200	10.2
CC(C)COC(=O)c1ccc2c(c1)[n+]([O-])c(C(=O)c1cccs1)c(C(F)(F)F)[n+]2[O-]	0.55	0.77	43.9	10.2
CCCCOC(=O)c1ccc2c(c1)[n+]([O-])c(C(=O)Nc1ccc(Cl)cc1)c(C)[n+]2[O-]	> 117	> 117	50.3	10.2
CC(C)COC(=O)c1ccc2c(c1)[n+]([O-])c(C(=O)c1ccc3ccccc3c1)c(C(F)(F)F)[n+]2[O-]	1.38	2.33		
COC(=O)c1c(C)[n+]([O-])c2ccc(C(=O)OCC(C)C)cc2[n+]1[O-]	0.84	2.01		
CC(=O)c1c(C)[n+]([O-])c2ccc(C(=O)OCC(C)C)cc2[n+]1[O-]	0.94	1.82	87.2	10.2
CCCCOC(=O)c1ccc2c(c1)[n+]([O-])c(C(=O)c1ccc3ccccc3c1)c(C(F)(F)F)[n+]2[O-]	1.07	3.04	> 200	10.2
CCCCOC(=O)c1ccc2c(c1)[n+]([O-])c(C(=O)c1ccccc1)c(C(F)(F)F)[n+]2[O-]	0.53	0.88	48.4	10.2
Cc1ccc(NC(=O)c2c(C)[n+]([O-])c3ccc(C(=O)OCC(C)C)cc3[n+]2[O-])c(C)c1	19.7	12.3	> 200	10.2
Cc1c(C(=O)Nc2ccc(Cl)cc2)[n+]([O-])c2cc(C(=O)OCC(C)C)ccc2[n+]1[O-]	1.63	1.86		
CCCCOC(=O)c1ccc2c(c1)[n+]([O-])c(C(=O)Nc1ccc(C)cc1C)c(C)[n+]2[O-]	> 118	> 118		
CCCCOC(=O)c1ccc2c(c1)[n+]([O-])c(C(C)=O)c(C)[n+]2[O-]	0.88	2.3	58.4	10.2
CCCCOC(=O)c1ccc2c(c1)[n+]([O-])c(C(=O)c1ccccc1)c(C)[n+]2[O-]	1.95	5.37	17.7	10.2
NNC(=O)c1ccncc1 [ISONIAZID]	2.92	> 933		
CO[C@H]1/C=C/O[C@@]2(C)Oc3c(C)c(O)c4c(O)c(c(/C=N/N5CCN(C)CC5)c(O)c4c3C2=O)NC(=O)/C(C)=C\C=C\[C@H](C)[C@H](O)[C@@H](C)[C@@H](O)[C@@H](C)[C@H](OC(C)=O)[C@@H]1C [RIFAMPIN]	0.02	0.06		
